Test [1] in a line: inhibitors of TNFa-induced NFkB p65 translocation, primary screen, imaging, HUVEC, MLSMR starter and 10KST1 sets (AID 438;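 active = inhibition above 20% together with a positive visual image hit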;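 also: compound added about 3h40 before a 20 min TNFalpha stimulation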;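 as to inhibition: signal is the nuclear over cytoplasmic p65 intensity ratio per well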). The conditions noted are these: HUVEC TNFa-induced p65 nuclear translocation; cell count: measured here: nuclei count (cytotoxicity indicator), at 2.08 µM; inhibition: at 2 µM, stronger effect = higher value, 0% TNFa-plus-vehicle, 100% no-TNFa wells.
Test [2] in a line: inhibitors of mutant huntingtin aggregation, primary screen, imaging, exon1htt(103Q)mCFP cells, high-content imaging (AID 483;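 active = visual image review flags a hit and inhibition of aggregation exceeds 20%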;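 also: compound exposure lasted 3 days before fixation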;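 as to nuclei count: percent of the per-plate median nuclei count of sample wells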). The conditions noted are these: exon1htt(103Q)mCFP cell line, aggregate imaging, at 2 µM; inhibition of aggregation: stronger effect = higher value; nuclei count: measured here: cell count, toxicity.
A short description of test [3]: inhibitors of E-selectin induction by TNFa, primary screen, imaging, HUVEC, immunofluorescence, MLSMR starter and 10KST1 sets (AID 487;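 active = visually confirmed hit in the image check and inhibition above 20%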;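 as to inhibition: signal is fraction of cell area covered by stained E-selectin grains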;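 as to nuclei count: 100% = median nuclei count of all wells on the same plate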). The conditions noted are these: HUVEC TNFalpha-induced E-selectin immunofluorescence imaging, at 2 µM; inhibition: stronger effect = higher value; nuclei count: measured here: cell number, toxicity.
The target in test [4] is Voltage-gated potassium channel subunit beta-2 (Rattus norvegicus) (UniProt P62483). Briefly: KvBeta enzyme negative modulators, primary screen, biochemical, NADPH fluorescence (AID 622;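 active = fluorescence slope higher than the sample average by over 3 SD, cut at about -0.22 in these data, passing the limit was not always enough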;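 also: slope of raw intensity against log time taken from 70 to 1610 s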). As to conditions: recombinant KvBeta, 4-cyanobenzaldehyde reduction, at 10 µM, stronger effect = higher value.
Chain of Voltage-gated potassium channel subunit beta-2 (Rattus norvegicus) (P62483 whole entry, looked up): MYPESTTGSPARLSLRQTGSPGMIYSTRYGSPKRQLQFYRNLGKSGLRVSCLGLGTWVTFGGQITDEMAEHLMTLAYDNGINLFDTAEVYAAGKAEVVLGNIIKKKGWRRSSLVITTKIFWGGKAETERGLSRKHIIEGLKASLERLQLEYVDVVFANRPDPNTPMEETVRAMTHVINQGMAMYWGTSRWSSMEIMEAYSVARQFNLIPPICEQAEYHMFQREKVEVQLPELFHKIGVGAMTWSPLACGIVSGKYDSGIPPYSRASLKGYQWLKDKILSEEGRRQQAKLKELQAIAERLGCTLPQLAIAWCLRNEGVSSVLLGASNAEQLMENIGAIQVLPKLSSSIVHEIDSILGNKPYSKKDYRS
The target is the same in test [5]. Briefly: KvBeta positive modulators, primary screen, biochemical, NADPH fluorescence (AID 623;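 active = NADPH fluorescence slope more negative than the mean of all samples by about 3 SD, 99.7% confidence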;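 also: fluorescence intensity change per second fitted from 20 to 320 s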). As to conditions: Recombinant KvBeta, NADPH fluorescence decrease slope, 10 min; at 10 µM; stronger effect = lower value.
The target of test [6] is Muscarinic acetylcholine receptor M4 (Homo sapiens) (UniProt P08173). Briefly: compounds altering M4/GIRK thallium flux, either direction, primary screen, M4 allosteric agonist project, cell-based, HEK293 M4/GIRK, BTC-AM (AID 625;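 active = fluorescence slope after compound addition differing from the mean of all tested samples at 99.7% confidence, mostly higher but some lower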;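 also: thallium influx through GIRK channels coupled to M4 in HEK293 cells with BTC-AM dye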). As to conditions: at 10 µM, actives lie on both sides. An outline of the steps: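 Material – HEK293 cells with M4 receptor and GIRK channels · Buffer or medium – pH 7.3 thallium assay buffer · Doses – one dose, 10 µM final · Timing – cells overnight at 37 °C, BTC-AM loading 1 h, reads 2 min total · Measured by – kinetic fluorescence with BTC-AM dye · Controls – carbachol and DMSO controls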
Chain of Muscarinic acetylcholine receptor M4 (Homo sapiens) (P08173 whole entry, looked up): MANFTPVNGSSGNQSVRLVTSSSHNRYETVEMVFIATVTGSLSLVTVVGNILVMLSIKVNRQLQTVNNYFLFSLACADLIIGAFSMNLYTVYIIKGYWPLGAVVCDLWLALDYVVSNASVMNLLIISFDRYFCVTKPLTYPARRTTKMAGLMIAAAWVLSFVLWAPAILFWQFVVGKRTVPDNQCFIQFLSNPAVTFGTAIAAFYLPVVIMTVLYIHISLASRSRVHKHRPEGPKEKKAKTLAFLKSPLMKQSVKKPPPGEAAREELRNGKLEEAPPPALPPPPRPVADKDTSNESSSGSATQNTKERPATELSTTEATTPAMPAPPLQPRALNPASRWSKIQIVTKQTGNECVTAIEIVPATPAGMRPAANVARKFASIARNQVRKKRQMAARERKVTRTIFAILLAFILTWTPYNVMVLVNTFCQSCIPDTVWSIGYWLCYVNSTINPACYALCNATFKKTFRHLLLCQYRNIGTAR

Test [7] is described as follows: inhibitors of Sendai virus-induced IRF3 signaling, primary screen, TLR/RLR signaling modifier project, cell-based, Sendai virus stimulus, luciferase, 10K MLSCN set (AID 602276).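 Also: firefly luciferase from ISG56 promoter only with Renilla not read in this screen; 0% = Sendai virus plus DMSO and 100% = medium plus DMSO without virus.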 The conditions noted are these: HEK293 RL24 IRF3 luciferase reporter, at 10 µM, stronger effect = higher value.
Test [8] can be described thus: inhibitors of poly I:C-induced TLR3 signaling, primary screen, cell-based, poly I:C stimulus, luciferase, 10K MLSCN set (AID 602277;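 active = inhibition of the reporter signal at or above 50%; inactive = inhibition below 50%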). The conditions noted are these: HEK293-TLR3 RL24 IRF3 luciferase reporter, at 10 µM, stronger effect = higher value.

Calls of active or inactive are those of the source.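 The calls were made as follows, unless noted: active = inhibition at or above 50% at 10 µM; inactive = inhibition below 50%.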

With `CC(C)CNC(=O)C1C2C=CC(C2)C1C(=O)O` (centres undefined), the cell count in test [1] stood at 456. Also, the inhibition in test [1] was -2.9% (inactive); in test [3], -33.7% (inactive); in test [7], 13.4% (inactive); in test [8], 20.4% (inactive). Also, the inhibition of aggregation in test [2] was -8.2% (inactive). For the same compound, the nuclei count in test [2] came out at 98.4%; in test [3], 128%. Also, the fluorescence slope in test [4] is -0.535 (inactive); in test [6], 0.00535 (inactive). Moreover, the NADPH fluorescence slope in test [5] was -4e-05 (inactive).
In the case of `Nc1nnc(-c2cc3ccccc3oc2=O)s1`, the cell count in test [1] turned out to be 723. In addition, the inhibition is -6.8% (inactive) in test [1], -72.3% (inactive) in test [3], -3.81% (inactive) in test [7] and -27.9% (inactive) in test [8]. For the same compound, the inhibition of aggregation in test [2] was 2.5% (inactive). Also, the nuclei count was determined as 94% in test [2] and 123% in test [3]. Moreover, the results for the fluorescence slope in test [4] and in test [6] were -0.0269 (inactive) and 0.0038 (inactive), respectively. Also, in test [5], the NADPH fluorescence slope is -7.7e-06 (inactive).
For `CCC1Cc2c(nc3c4c(nc(N5CCOCC5)c(C#N)c24)NC(C)=N3)O1` (centres undefined), the cell count in test [1] worked out at 657. The inhibition was 0.8% (inactive) in test [1], 43.9% (inactive) in test [3], 14.3% (inactive) in test [7] and 1.06% (inactive) in test [8]. For the same compound, the inhibition of aggregation in test [2] was 7.2% (inactive). In addition, the nuclei count in test [2] amounted to 92.3%; in test [3], 97.4%. Moreover, the values for the fluorescence slope in test [4] and in test [6] were -0.35 (inactive) and 0.00571 (inactive), respectively. For the same compound, the NADPH fluorescence slope in test [5] is -1.8e-05 (inactive).
In the case of `c1ccc(-c2cc(-c3nc(-c4ccccn4)no3)c3ccccc3n2)cc1`, the cell count in test [1] was 469. The inhibition is 7.6% (inactive) in test [1], -171% (inactive) in test [3], 0.406% (inactive) in test [7] and -37.7% (inactive) in test [8]. Besides, the inhibition of aggregation in test [2] was -4.3% (inactive). Also, the values for the nuclei count in test [2] and in test [3] were 101% and 140%, respectively. Besides, the fluorescence slope in test [4] is -0.265 (inactive); in test [6], 0.0088 (inactive). Further, in test [5], the NADPH fluorescence slope is -8.8e-06 (inactive).
Regarding `COc1nc(OC)nc(N2CCC(NC(=O)C(Cc3ccc(C(C)C)cc3)NC(C)=O)CC2)n1` (centres undefined), in test [1], the cell count was 800. In addition, the inhibition was -5.5% (inactive) in test [1], -10.4% (inactive) in test [3], 12.2% (inactive) in test [7] and 11.8% (inactive) in test [8]. In addition, the inhibition of aggregation in test [2] was -37.6% (inactive). Further, the nuclei count came to 119% in test [2] and 130% in test [3]. In addition, the results for the fluorescence slope in test [4] and in test [6] were -0.486 (inactive) and 0.00515 (inactive), respectively. Further, the NADPH fluorescence slope in test [5] was -4.2e-05 (inactive).
As for `Cc1ccc(Cl)cc1NC(=O)CSc1nnc(C)n1-c1ccccc1`, the cell count in test [1] was 783. The inhibition is -5.4% (inactive) in test [1], -16% (inactive) in test [3], 21.8% (inactive) in test [7] and 23.3% (inactive) in test [8]. Besides, in test [2], the inhibition of aggregation is -28.9% (inactive). Moreover, the nuclei count in test [2] came to 100%; in test [3], 96%. In addition, the fluorescence slope in test [4] is -0.551 (inactive); in test [6] it was 0.00502 (inactive). Also, the NADPH fluorescence slope in test [5] is -4.3e-05 (inactive).
With `Cc1ccc(-c2[nH]nc3c2C(c2ccoc2)C(C#N)=C(N)O3)cc1C` (centres undefined), in test [1], the cell count amounted to 853. Also, the inhibition in test [1] was 3.6% (inactive); in test [3] it was -111% (inactive); in test [7] it was 23.8% (inactive); in test [8], 16.8% (inactive). In addition, the inhibition of aggregation in test [2] is 7.7% (inactive). In addition, the nuclei count is 92.5% in test [2] and 126% in test [3]. In addition, the fluorescence slope was -0.474 (inactive) in test [4] and 0.00509 (inactive) in test [6]. Moreover, in test [5], the NADPH fluorescence slope was -5.3e-05 (inactive).
As to `COc1ccc(-c2cc(C(=O)N3CCN(Cc4ccccc4)CC3)no2)cc1OC`, the cell count in test [1] is 463. Further, the inhibition was -23% (inactive) in test [1], -36% (inactive) in test [3], 8.32% (inactive) in test [7] and 12.9% (inactive) in test [8]. In addition, the inhibition of aggregation in test [2] was -5.8% (inactive). The values for the nuclei count in test [2] and in test [3] were 106% and 112%, respectively. The fluorescence slope in test [4] is -0.318 (inactive); in test [6], 0.00627 (inactive). Moreover, the NADPH fluorescence slope in test [5] was -6.6e-05 (inactive).
For `COCCn1nnnc1C(C(C)C)N(Cc1cccnc1)Cc1ccccc1Cl` (centres undefined), the cell count in test [1] worked out at 526. The inhibition was 2.1% (inactive) in test [1], -72.3% (inactive) in test [3], 9.31% (inactive) in test [7] and 31.3% (inactive) in test [8]. For the same compound, the inhibition of aggregation in test [2] was 8.9% (inactive). Moreover, the nuclei count is 108% in test [2] and 111% in test [3]. The fluorescence slope in test [4] is -0.574 (inactive); in test [6], 0.00529 (inactive). Further, the NADPH fluorescence slope in test [5] was 1.3e-05 (inactive).
